The record followed here is the EternaBench riboswitch data.

The test system of this series is MS2 coat protein. Kind of series: apparent Kd, MS2 coat protein; higher = weaker binding; RNA-MaP array; FMN 200 µM where present. An outline of the steps:
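The apparent Kd comes from binding curves fitted cluster by cluster, filtered, and summarised as a median. Those curves followed SNAP-549-labelled MS2 coat protein from 0.7 or 1.5 nM, doubling to 3 µM, on Illumina sequencing-chip clusters where stalled E. coli RNA polymerase had transcribed the designs, without and then with constant ligand. The buffer was 100 mM Tris-HCl pH 7.5, 80 mM KCl, 4 mM MgCl2, BSA, DTT, yeast tRNA and Tween-20, and green signal was normalised to red-channel RNA signal and control-cluster median Fmax.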

[1] abbreviates: designed as: ON switch for flavin mononucleotide, no ligand.
Setting [2] is: ligand present: flavin mononucleotide, designed as: ON switch for flavin mononucleotide.
Setting [3] is: designed as: OFF switch for flavin mononucleotide, no ligand.
[4] abbreviates: ligand present: flavin mononucleotide, designed as: OFF switch for flavin mononucleotide.

Broadly, the apparent Kd is the concentration giving half-maximal binding under the conditions of the assay. With “GAGUUUAAGUUUGUCACUUAGAGAGAGGAUAUGGAAAACUUGACAUGAGGAUCACCCAUGUAUAAUCAGAAGGCUCGAGUACGA”, the “apparent Kd” value is, setting by setting: under setting [1], 12.1 nM; under setting [2], 7.33 nM.

Consider “AACAAUCUAUCUGAGGAUAUCAUGAAAAAAACAUGAGGAUCACCCAUGUGCAGGAAAACUGCAUAUGAGAAGGCAGAUAGAUUGA”, for which the “apparent Kd” value by setting is: under setting [1], 702 nM; under setting [2], 27 nM.

Regarding “UUACUAUUGGAGAAGGGUCGAUCAUAUAGAAUGACAGGAUAUCCAACAUGAGGAUCACCCAUGUUUCACCCAUAUGAGGAUCAC”, the “apparent Kd” value was determined as 102 nM under setting [3] and 31 nM under setting [4].

Turning to “UGGUCAUCAUCAGGAUAUUAACAUGGGCUACAUUAAGAAGGGAUAGUGAGAUACGAACUGAAACAUGAGGAUCACCCAUGUUGU”, the “apparent Kd” value reads like this: under setting [1], 105 nM; under setting [2], 51.9 nM.

Regarding “UUGCGGUAGGAGAAGGACAGAGGCGGAAACACAUACAUGAGGAUCACCCAUGUAGGAUAUCCUACCUAACGCGGACUCCUCCAG”, the “apparent Kd” value by setting is: under setting [3], 5.85 nM; under setting [4], 6.43 nM.

For the sequence “UACGUACAGAAGAACGCCGGGUCCAGAAGGGACAUGAGGAUCACCCAUGUACCGUUGAUUGCUUGUCAGGAUAUGGACCCGGCC”, the “apparent Kd” value runs as follows: under setting [3], 6.32 nM; under setting [4], 21.8 nM.

With “GUCGGGAUUACAUGAGGAUCACCCAUGUCAGAACGGGCAGUCAGAAGGUGCCAUUAGGGAGAGGGUAAGGAUAUGAUUUUUGGC”, the “apparent Kd” value reads like this: under setting [1], 11.3 nM; under setting [2], 9.92 nM.

For “GCUACCAAAGAAGCCAACAUGAGGAUCACCCAUGUAUGUUGGUAGGAUAUCGUAUGCAAAGCAUACGAGAAGGGCUAAGGUAGC”, the “apparent Kd” value is, setting by setting: under setting [1], 98.8 nM; under setting [2], 116 nM.

With “GGAGCACACAUUAACAUGAGGAUCACCCAUGUCAAAGGACAUGAGGAUAUGGAUCCGAAAAGGAUCCAGAAGGCAUGGUGCUCC”, the “apparent Kd” value is, setting by setting: under setting [1], 173 nM; under setting [2], 11.1 nM.

For “AUGGUACAUGAGGAUCACCCAUGUCAGGAUAUCGGCUGUGACGUGAAAAGAGUGUUAGCGAGAAGGGACUGCAA”, the “apparent Kd” value stood at 37.3 nM under setting [3] and 43.1 nM under setting [4].

For the sequence “GAAGCACAUGAGGAUCACCCAUGUAAGGAUAUAUUUCUGGUCCGGCCGGACCAGUACCGUAGAAGGUAUGUAAA”, the “apparent Kd” value runs as follows: under setting [3], 13.5 nM; under setting [4], 13.9 nM.

As to “GGGUACAUCGGAGGAUAUCAUGUAAAUACAUGAGGAUCACCCAUGUCGAUGGAGACAUCGGAGAUUGAGAAGGCCGAUUUACCG”, the “apparent Kd” value under setting [1] turned out to be 184 nM and the “apparent Kd” value under setting [2] amounted to 8.4 nM.

As to “CAAUUGGCACAGAAGGGUGACAUGAGGAUCACCCAUGUAGCGUGGUACUCAGGAGGAACCACGCCACAGGAUAUGUGCCGGCAC”, the “apparent Kd” value under setting [1] worked out at 44.5 nM and the “apparent Kd” value under setting [2] was 123 nM.

“GAAUACCUAGGAUAUACAUGAGGAUCACCCAUGUCAGUAGACUGGGUAAAGUCUCUCAGUAGAAGGAGGACCCG”: the “apparent Kd” value under setting [3] was determined as 109 nM and the “apparent Kd” value under setting [4] was found to be 97.8 nM.

Turning to “ACGGCAAUCGCAGGAUAUGGUUACAUGAGGAUCACCCAUGUCUAGGGUCUAAUUAGGUAUAACUACCAGAAGGGCGAAGGCCUA”, the “apparent Kd” value under setting [3] came out at 53.5 nM and the “apparent Kd” value under setting [4] came out at 66 nM.

Consider “GUCAUGUAAGGAUAUCUUACAUGUGACUUCGGUCACUGUCGAGAGAAGGUACAUGAGGAUCACCCAUGUUCGAC”, for which the “apparent Kd” value amounted to 17.3 nM under setting [3] and 24 nM under setting [4].

Regarding “GGUUGUCAUCGUCAUCCUUUCUGUACAUGAGGAUCACCCAUGUAGGAUAUGCUGCUCUCGGUGUGGCAGAAGGGCGUGUGUCUU”, the “apparent Kd” value by setting is: under setting [3], 34.2 nM; under setting [4], 37.6 nM.

As to “GGAUAGGACAGAGGAUAUACGUGCUAGAGAUACUAGCAAAAUUUCCUCACAUGAGGAUCACCCAUGUAGAAGGCUGUCCUACCG”, the “apparent Kd” value reads like this: under setting [3], 17 nM; under setting [4], 484 nM.

As to “UGUUUCUUGUAAGGAUAUACUAGCGAUAAGCUAGUAGAAGGUACUGUCUUUUGUAUCUCAUAUUUACAUGAGGAUCACCCAUGU”, the “apparent Kd” value stood at 9.41 nM under setting [1] and 8.07 nM under setting [2].

As for “CGCUCUAUAUAUUAGGCAAGAAUCAGAAGGCGUUACAUGAGGAUCACCCAUGUUUUGUAUAGUAACGAGGAUAUGAUAUGAGCG”, the “apparent Kd” value under setting [3] came out at 13.6 nM and the “apparent Kd” value under setting [4] was 14.5 nM.

For the sequence “UUAAUUAAUUAAUUGCAGUUACAUGAGGAUCACCCAUGUAUAUAGGAUAUCGUCAGGAAUACUGACGAGAAGGAUAUACUCUGC”, the “apparent Kd” value under setting [3] stood at 21.6 nM and the “apparent Kd” value under setting [4] amounted to 26.7 nM.

In the case of “GGAUAGGACAGAGGAUAUACGUGCUAGAGACACUAGCAAAAUUUCCUCACAUGAGGAUCACCCAUGUAGAAGGCUGUCCUAUCG”, the “apparent Kd” value under setting [3] stood at 15.4 nM and the “apparent Kd” value under setting [4] came out at 405 nM.

With “AUAUAAAUAUAGGAUAUCGAAUUUAUUAAUUAUCGAGAAGGAUAAACAUGAGGAUCACCCAUGUGGUAUCAUGG”, the “apparent Kd” value reads like this: under setting [3], 366 nM; under setting [4], 336 nM.

“CCAUGGUGGGCAGGAUAUCGUCCAGCUUGCAGACGAGAAGGGCUUAAACAUGAGGAUCACCCAUGUGAAAAGCGGGUUGUCCAA”: the “apparent Kd” value is, setting by setting: under setting [3], 26.5 nM; under setting [4], 131 nM.

Consider “GCAGCACAGUUUUACAUGAGGAUCACCCAUGUCGAUUGUUAUGAGGAUAUGCAUCGUAUGAAGAUGCAGAAGGCAUUGUGCUGC”, for which the “apparent Kd” value under setting [1] was determined as 6.96 nM and the “apparent Kd” value under setting [2] turned out to be 5.5 nM.

Consider “AAAUAACAUGUAGGAUAUCCAGCAUUGACCAUCGGAGAAGGACAUGAGGAUCACCCAUGUACCGAUACAAUGGAAUAAGGGAAU”, for which the “apparent Kd” value under setting [3] worked out at 16 nM and the “apparent Kd” value under setting [4] is 17.9 nM.

As for “ACCUCGUCAGGAUAUCCUAUUAAUUGUUUCAUAUUUACUAUGGAGAAGGGACAUGAGGAUCACCCAUGUUGGUC”, the “apparent Kd” value is 53.3 nM under setting [3] and 57.8 nM under setting [4].

On to “GCGUUGCACGAGAAGGCCAAUACAUGAGGAUCACCCAUGUUAAAAUGUUUUGGAGGAUAUCGAUCAUCUACAAUAAAGCAACGC”, for which the “apparent Kd” value runs as follows: under setting [3], 12.6 nM; under setting [4], 11.6 nM.

With “UGUUGUAUUACAGGAUAUCUAGUAUUUUUAAUUAGAGAAGGGUAUUCACAUGAGGAUCACCCAUGUAUAUACGAGGAAGUUGUG”, the “apparent Kd” value by setting is: under setting [1], 43.3 nM; under setting [2], 43.1 nM.

Turning to “UAUGUGAGAGGAUAUACUGAACCCAACCUAGAUUCUCACGAACAUGAGGAUCACCCAUGUAGAAGGCUCCGUGU”, the “apparent Kd” value was 124 nM under setting [3] and 394 nM under setting [4].

For “AAGAAACAUGAGGAUCACCCAUGUAAAUAAAUCUCAGGAUAUCGUACAUGGAAGAUCUAACGAGAAGGGAGAAGAA”, the “apparent Kd” value is 137 nM under setting [1] and 140 nM under setting [2].

Regarding “ACAUUGAAUGUGAGGAUAUCGAUGUGAUGGGUUGUCGAGAAGGCACAUGAGGAUCACCCAUGUGGGUUGUAGCA”, the “apparent Kd” value under setting [3] came to 144 nM and the “apparent Kd” value under setting [4] worked out at 362 nM.

Take “AACAAGUUAGGAUAUGCUGCUCGUCACAAAAGUGAUGAGUAGCAGAAGGAACAUGAGGAUCACCCAUGUAAAGA”: the “apparent Kd” value under setting [3] was 29.3 nM and the “apparent Kd” value under setting [4] turned out to be 23.7 nM.

In the case of “AAUUGACACGUAGGAUAUCGAUCUAAAUUAACUCGAGAAGGACGCACAUGAGGAUCACCCAUGUUUAAUGGAGUAGACAUGUUG”, the “apparent Kd” value runs as follows: under setting [3], 314 nM; under setting [4], 508 nM.

Regarding “GGAGCAACAUGAGGAUCACCCAUGUAGGAUAUCGCUAUUGUAAUCAUGAAACAUGAUUACAAUAGCGAGAAGGACAUAUGCUGG”, the “apparent Kd” value under setting [3] turned out to be 24.9 nM and the “apparent Kd” value under setting [4] came to 27.3 nM.

Take “GGGUACAUCGGAGGAUAUCAUGUAAAUACAUGAGGAUCACCCAUGUCGAUGGAGACUUCGGAGAUUGAGAAGGCCGAUGUACCG”: the “apparent Kd” value runs as follows: under setting [1], 434 nM; under setting [2], 27.8 nM.

As to “UUUUGUUUACAAGGAUAUCAAUUAUUUAUACUUCCUACAUGAGGAUCACCCAUGUUUUUAUAUUUUGAGAAGGUGUAAUGUCGG”, the “apparent Kd” value was 40.4 nM under setting [1] and 39 nM under setting [2].

For “AGACGGAGCUGAGGAUAUUACAUGAGGAUCACCCAUGUAAGUCUCCAGGAAACUGGAGACAAAUGUAAGAAGGCAGCUCCGUCA”, the “apparent Kd” value under setting [3] is 19.3 nM and the “apparent Kd” value under setting [4] is 29.5 nM.

Turning to “GUCUCGUCAGGAUAUGACGCUACAUUUUCUUUUUAGAAGAGUCAGAAGGGACAUGAGGAUCACCCAUGUGAUUC”, the “apparent Kd” value runs as follows: under setting [3], 430 nM; under setting [4], 596 nM.

For the sequence “AAUUGAAACGUAGGAUAUCGCUAUUAAUUAAUUCGAGAAGGACGUACAUGAGGAUCACCCAUGUUUAAUGGUGUAGUUUAGUUG”, the “apparent Kd” value runs as follows: under setting [3], 179 nM; under setting [4], 252 nM.

Take “UUGGCGACGUAGAAGGGUGACAUGAGGAUCACCCAUGUGCCGAUAUUCCUCGAGAUAUGUCGGCCACAGGAUAUACGUGCCAUC”: the “apparent Kd” value by setting is: under setting [1], 51.8 nM; under setting [2], 98.6 nM.

Regarding “GAGAUGACAGUCAGGAUAUCUGUAGGGCGGACUUAAGAGAAGGGACAUGAGGAUCACCCAUGUGUGAUUGGUUU”, the “apparent Kd” value reads like this: under setting [3], 266 nM; under setting [4], 347 nM.

Turning to “GUGGCACAUGAGGAUCACCCAUGUCAGGAUAUCGCGUGUUUUUUUUCGGCCGCGCGCGCGAGAAGGGACGUCUU”, the “apparent Kd” value under setting [3] worked out at 27.1 nM and the “apparent Kd” value under setting [4] was 29.8 nM.

Consider “UUUAAUAAGUAGAAGGACGGAGAGUAUGAAGUCGUAGGAUAUACAUAAGACAUGAGGAUCACCCAUGUGUGUAUUUUGGGUAUG”, for which the “apparent Kd” value runs as follows: under setting [3], 12.8 nM; under setting [4], 13.4 nM.

Turning to “CCUUAGUCAGGAUAUACAUGAGGAUCACCCAUGUAAAAUUUUAAUUUAAUUUUAAGGUGUAGAAGGGACCACCC”, the “apparent Kd” value runs as follows: under setting [3], 26.3 nM; under setting [4], 22.6 nM.

In the case of “CUUCAGUCAGGAUAUGUUAAUCUCACCACUCGGCGAGCCGGACAGAAGGGACAUGAGGAUCACCCAUGUUAAAA”, the “apparent Kd” value is 39.1 nM under setting [3] and 23.4 nM under setting [4].

Consider “GGAUAGGACAGAGGAUAUACGUGCUAGAGUUACUAGCAAAAUUUCCUCACAUGAGGAUCACCCAUGUAGAAGGCUGUCCUAUCG”, for which the “apparent Kd” value reads like this: under setting [3], 15.6 nM; under setting [4], 470 nM.

As for “CGUGUUGACGAAGGAUAUGGAUACAUGAGGAUCACCCAUGUAUAUUUUGUGAUCAAGUUUAAGAUCCAGAAGGUCGUUGACACG”, the “apparent Kd” value is 77.6 nM under setting [3] and 131 nM under setting [4].
